Measured values as given in ChEMBL document CHEMBL2169785, “Inhibition of Acyl-CoA: cholesterol acyltransferase (ACAT), overexpression of cholesterol transporter gene, and protection of amyloid β (Aβ) oligomers-induced neuronal cell death by tricyclic pyrone molecules” (J Med Chem, 2012).
Calls of active or inactive are those of the source. No cut-off for these calls is given here.

Legend:
MC65 = test: Neuroprotective activity in tetracycline-deprived human MC65 cells assessed as protection against APP-induced cell death up to 50 uM by MTT assay
[1] = Neuroprotective activity in […] human MC65 cells assessed as protection against APP-induced cell death by MTT assay; format: functional, cell-based
In short: (§1)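 MC65 neuroblastoma cells carrying a tetracycline-repressible SβC gene (APP C99 fragment); induction causes intraneuronal Aβ oligomer accumulation and cell death after three days. Viability read by MTT. EC50 (median effective concentration for protection) and TD50 (median toxic concentration) derived; TI = TD50/EC50. Triplicate experiments, standard errors calculated.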

[2] = Cytotoxicity against human MC65 cells by MTT assay; format: cell-based; conditions: read-out: TD50 (the source's name)
In short: as §1

[3] = Therapeutic index, ratio of TD50 for human MC65 cells to EC50 for […] human MC65 cells; format: cell-based; conditions: read-out: TI
In short: as §1

Huh-7 = test: Induction of ABCA1 mRNA expression in human HuH7 cells after 24 hrs; format: functional, cell-based; conditions: Huh-7, 24 h
In short: (§2)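 Cells (MC65 or Huh-7) incubated 24 h with compound or mock medium. ABCA1 gene expression measured with a Gene Expression Assay and compared with mock-treated cells to derive EC50.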

[4] = Induction of ABCA1 mRNA expression in human MC65 cells after 24 hrs; format: functional, cell-based; conditions: MC65, 24 h
In short: as §2

[5] = target: T1, Sterol O-acyltransferase 1 (Homo sapiens, UniProt P35610); test: Inhibition of ACAT activity in human MC65 cells using NBD-cholesterol staining after 24 hrs by fluorescence assay
T1 sequence (P35610 whole entry): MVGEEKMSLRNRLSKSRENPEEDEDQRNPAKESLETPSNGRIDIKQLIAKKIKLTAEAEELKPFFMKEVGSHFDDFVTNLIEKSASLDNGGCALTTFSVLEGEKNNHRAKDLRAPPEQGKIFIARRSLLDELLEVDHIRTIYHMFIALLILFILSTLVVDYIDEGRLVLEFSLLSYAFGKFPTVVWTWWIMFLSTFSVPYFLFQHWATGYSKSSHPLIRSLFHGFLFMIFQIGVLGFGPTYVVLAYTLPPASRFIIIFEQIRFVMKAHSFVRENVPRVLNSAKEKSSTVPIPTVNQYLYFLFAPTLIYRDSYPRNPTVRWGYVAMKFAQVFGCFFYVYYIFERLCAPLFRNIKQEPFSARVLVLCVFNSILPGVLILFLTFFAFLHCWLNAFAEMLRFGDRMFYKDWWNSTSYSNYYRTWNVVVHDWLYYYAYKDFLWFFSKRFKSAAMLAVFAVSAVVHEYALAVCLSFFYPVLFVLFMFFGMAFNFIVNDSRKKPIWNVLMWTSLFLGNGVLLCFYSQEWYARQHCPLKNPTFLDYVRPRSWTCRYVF

ACAT = test: Therapeutic index, ratio of TD50 for human MC65 cells to IC50 for ACAT activity in human MC65 cells; format: cell-based; conditions: read-out: TI

SMILES	Activity (MC65)	EC50 [1] [µM]	CC50 [2] [µM]	selectivity ratio [3]	EC50 (Huh-7) [µM]	EC50 [4] [µM]	IC50 [5] [µM]	selectivity ratio (ACAT)
CCCCCCCCCCC(C)(C)C(=O)Nc1c(OC)cc(OC)cc1OC	inactive							
COc1cc(CNCC(C)[C@H]2CCC3=Cc4c(cc(C)oc4=O)O[C@H]3C2)ccc1O (mixture of isomers)		0.242	26.3	109				
Cc1cc2c(c(=O)o1)C=C1CC[C@H](C(C)CNCc3c(O)ccc4ccccc34)C[C@@H]1O2 (mixture of isomers)		0.198	26.4	133				
CC(=O)Oc1ccccc1C(=O)NCC(C)[C@H]1CCC2=Cc3c(cc(C)oc3=O)O[C@H]2C1 (mixture of isomers)		> 50	8.35					
Cc1cc2c(c(=O)o1)C=C1CC[C@H](C(C)CNCc3ccc(O)c([N+](=O)[O-])c3)C[C@@H]1O2 (mixture of isomers)		3.85	> 50	> 13				
Cc1cc2c(c(=O)o1)C=C1CC[C@H](C(C)CNCc3ccc(C#N)cc3)C[C@@H]1O2 (mixture of isomers)		> 50	> 50					
Cc1cc2c(c(=O)o1)C=C1CC[C@H](C(C)CNCc3ccc(Cl)cc3)C[C@@H]1O2 (mixture of isomers)		2.79	48	17.2				
Cc1cc2c(c(=O)o1)C=C1CC[C@H](C(C)CNCc3ccc(N(C)C)cc3)C[C@@H]1O2 (mixture of isomers)		4.36	38.2	8.76				
Cc1cc2c(c(=O)o1)C=C1CC[C@H](C(C)CNCc3ccc(C=O)cc3)C[C@@H]1O2 (mixture of isomers)		6.41	39.4	6.15				
Cc1cc2c(c(=O)o1)C=C1CC[C@H](C(C)CNCc3ccccc3O)C[C@@H]1O2 (mixture of isomers)		2.44	30.7	12.6				
Cc1cc2c(c(=O)o1)C=C1CC[C@H](C(C)CNCc3cc(O)cc4ccccc34)C[C@@H]1O2 (mixture of isomers)		0.586	18.2	31.1				
Cc1cc2c(c(=O)o1)C=C1CC[C@H](C(C)CNCc3ccc4c(c3)OCO4)C[C@@H]1O2 (mixture of isomers)		1.18	> 50	> 42.4				
COc1cc(CNCC(C)[C@H]2CCC3=Cc4c(cc(C)oc4=O)O[C@H]3C2)cc(OC)c1O (mixture of isomers)		1.26	> 50	> 39.7				
Cc1cc2c(c(=O)o1)C=C1CC[C@H](C(C)CNCc3ccc(O)cc3)C[C@@H]1O2 (mixture of isomers)		0.07	37		0.6	1.1		
Cc1cc2c(c(=O)o1)C=C1CC[C@H](C(C)CNCc3ccc(O)c(Br)c3)C[C@@H]1O2 (mixture of isomers)		0.639	> 50	> 78.2				
COC(=O)c1ccc(CNCC(C)[C@H]2CCC3=Cc4c(cc(C)oc4=O)O[C@H]3C2)cc1 (mixture of isomers)		0.769	> 50	> 65				
Cc1cc2c(c(=O)o1)C=C1CC[C@H](C(C)CNCc3ccc(OCCO)cc3)C[C@@H]1O2 (mixture of isomers)		24.5	> 50	> 2.04				
COc1ccc(CNCC(C)[C@H]2CCC3=Cc4c(cc(C)oc4=O)O[C@H]3C2)cc1 (single isomer, unassigned)		2.77	> 50	> 18.1				
COc1ccc(CNCC(C)[C@H]2CCC3=Cc4c(cc(C)oc4=O)O[C@H]3C2)cc1O (mixture of isomers)		1.56	> 50	> 32.1				
Cc1cc2c(c(=O)o1)C=C1CC[C@H](C(C)Cn3cnc(N)c4ncnc3-4)C[C@@H]1O2 (stereo not given in full)		0.12	39	325	0.6	0.9	1.2	33
COc1ccc(CNCC(C)[C@H]2CCC3=Cc4c(cc(C)oc4=O)O[C@H]3C2)c2ccccc12 (stereo not given in full)		0.621	15.3	24.6				
Cc1cc2c(c(=O)o1)C=C1CC[C@H](C(C)CNCc3ccc4cc(O)ccc4c3)C[C@@H]1O2 (mixture of isomers)		0.459	24.1	52.5				
Cc1cc2c(c(=O)o1)C=C1CC[C@H](C(C)CNCc3ccc(OCc4ccccc4)c(OCc4ccccc4)c3)C[C@@H]1O2 (mixture of isomers)		0.662	9.38	14.2				
Cc1cc2c(c(=O)o1)C=C1CC[C@H](C(C)CNCc3ccc(O)c(F)c3)C[C@@H]1O2 (mixture of isomers)		0.067	> 50	> 746		2.2	1.8	> 28
Cc1cc2c(c(=O)o1)C=C1CC[C@H](C(C)CNCc3ccccc3)C[C@@H]1O2 (mixture of isomers)		3.24	37.3	11.5				
Cc1cc2c(c(=O)o1)C=C1CC[C@H](C(C)CNC(=O)c3ccccc3O)C[C@@H]1O2 (stereo not given in full)		6.25	6.69	1.07				
Cc1cc2c(c(=O)o1)C=C1CC[C@H](C(C)CNCc3cccc(O)c3)C[C@@H]1O2 (stereo not given in full)		4.66	> 50	> 10.7				
Cc1cc2c(c(=O)o1)C=C1CC[C@H](C(C)CNCc3ccc(O)c4ccccc34)C[C@@H]1O2 (mixture of isomers)		0.145	13.7		0.6	1.3		
Cc1cc2c(c(=O)o1)C=C1CC[C@H](C(C)CNCc3ccc(CO)cc3)C[C@@H]1O2 (mixture of isomers)		0.101	> 50	> 495		2.5	1.4	> 36
